Our source for the inhibition in vivo and serum triglyceride % inhibition values is ChEMBL document CHEMBL1123127, “Comparison of the hypolipidemic activity of cyclic vs. acyclic imides” (1985).

Molecules are shown by their SMILES.

The test system of assay [1] is Mus musculus. The assay is described as follows: Reduction in serum cholesterol in CF1 mice on day 16 following 20 mg/kg i.p. o.d. for 16 days. Format: functional. Particulars: ip, 384 h, route intraperitoneal. The gist of the method:
(§1)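 Mice dosed at 20 mg/kg per day for 16 days. On days 9 and 16, blood was taken by tail-vein bleeding into nonheparinized microcapillary tubes and spun for 3 min to give serum. Serum cholesterol was measured by a modified Liebermann–Burchard reaction.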

The test system of assay [2] is Mus musculus. The assay is described as follows: Reduction in serum cholesterol in CF1 mice on day 9 following 20 mg/kg i.p. o.d. for 16 days. Format: functional. Particulars: ip, route intraperitoneal. The gist of the method:
as §1

Assay [3] concerns Mus musculus. The assay is described as follows: Reduction in serum triglyceride in CF1 mice on day 14 following 20 mg/kg i.p. o.d. for 16 days. Particulars: ip.

With `CCOC(=O)CCN(C(C)=O)C(C)=O`, the inhibition in vivo at 20 mg/kg in the assay with Mus musculus [1] was determined as 25%; in the assay with Mus musculus [2], 11%. In the assay on Mus musculus [3], this compound had a serum triglyceride % inhibition at 20 mg/kg of 11%.

On to `CC(=O)N(CCC(=O)O)C(C)=O`, for which the inhibition in vivo at 20 mg/kg in the assay with Mus musculus [1] was 21%; with Mus musculus [2] it was 20%. The compound further showed a serum triglyceride % inhibition at 20 mg/kg with Mus musculus [3] of 21%.

With `CC(=O)CCN(C(C)=O)C(C)=O`, the inhibition in vivo at 20 mg/kg in the assay on Mus musculus [1] was 30%; in the assay on Mus musculus [2], 14%. In the assay with Mus musculus [3], the serum triglyceride % inhibition at 20 mg/kg stood at 20%.

With `O=C(O)CCN1C(=O)CCC1=O`, the values for the inhibition in vivo at 20 mg/kg in the assay with Mus musculus [1] and in the assay on Mus musculus [2] were 39% and 32%, respectively. Besides, the serum triglyceride % inhibition at 20 mg/kg in the assay with Mus musculus [3] worked out at 44%.

On to `CC(=O)CCn1c(=O)c2ccccc2c2ccccc2c1=O`, for which the inhibition in vivo at 20 mg/kg in the assay with Mus musculus [1] and in the assay with Mus musculus [2] was 23% throughout. For the same compound, in the assay on Mus musculus [3], the serum triglyceride % inhibition at 20 mg/kg was 10%.

Regarding `CCCCN1C(=O)CCC1=O`, the inhibition in vivo at 20 mg/kg in the assay with Mus musculus [1] is 15%; in the assay on Mus musculus [2], 0%. In the assay on Mus musculus [3], this compound came in with a serum triglyceride % inhibition at 20 mg/kg of 35%.

As for `CC(=O)CCN(C(=O)c1ccccc1)C(=O)c1ccccc1`, the inhibition in vivo at 20 mg/kg with Mus musculus [1] was determined as 26%; in the assay with Mus musculus [2], 23%. This compound also had a serum triglyceride % inhibition at 20 mg/kg in the assay on Mus musculus [3] of 39%.

Regarding `CCOC(=O)CCN1C(=O)CCC1=O`, the values for the inhibition in vivo at 20 mg/kg with Mus musculus [1] and in the assay on Mus musculus [2] were 23% and 11%, respectively. The compound also had a serum triglyceride % inhibition at 20 mg/kg in the assay on Mus musculus [3] of 23%.

In the case of `O=C(NC(=O)c1ccccc1)c1ccccc1`, the inhibition in vivo at 20 mg/kg in the assay on Mus musculus [1] is 35%; in the assay with Mus musculus [2] it was 14%. The same compound came in with a serum triglyceride % inhibition at 20 mg/kg with Mus musculus [3] of 7%.

On to `CCCCn1c(=O)c2ccccc2c2ccccc2c1=O`, for which the inhibition in vivo at 20 mg/kg was determined as 23% with Mus musculus [1] and 22% in the assay with Mus musculus [2]. In addition, the serum triglyceride % inhibition at 20 mg/kg with Mus musculus [3] is 48%.

Regarding `O=c1[nH]c(=O)c2ccccc2c2ccccc12`, the inhibition in vivo at 20 mg/kg in the assay with Mus musculus [1] amounted to 18%; in the assay with Mus musculus [2], 19%. This compound showed a serum triglyceride % inhibition at 20 mg/kg in the assay on Mus musculus [3] of 19%.

On to `O=C(O)CCn1c(=O)c2ccccc2c2ccccc2c1=O`, for which the figures for the inhibition in vivo at 20 mg/kg in the assay on Mus musculus [1] and in the assay on Mus musculus [2] were 16% and 12%, respectively. Besides, in the assay on Mus musculus [3], the serum triglyceride % inhibition at 20 mg/kg was 25%.

For the compound `CCCCN(C(C)=O)C(C)=O`, the inhibition in vivo at 20 mg/kg in the assay with Mus musculus [1] is 20%; with Mus musculus [2] it was 11%. Further, in the assay with Mus musculus [3], the serum triglyceride % inhibition at 20 mg/kg was found to be 0%.

`CCCCN(C(=O)c1ccccc1)C(=O)c1ccccc1`: the inhibition in vivo at 20 mg/kg with Mus musculus [1] was 19%; in the assay on Mus musculus [2], 23%. The same compound registered a serum triglyceride % inhibition at 20 mg/kg in the assay on Mus musculus [3] of 30%.

Regarding `CC(=O)CCN1C(=O)CCC1=O`, the figures for the inhibition in vivo at 20 mg/kg in the assay on Mus musculus [1] and in the assay on Mus musculus [2] were 10% and 12%, respectively. The compound also returned a serum triglyceride % inhibition at 20 mg/kg with Mus musculus [3] of 25%.

As for `CCOC(=O)C(C)(C)Oc1ccc(Cl)cc1` [CLOFIBRATE], the results for the inhibition in vivo at 20 mg/kg in the assay with Mus musculus [1] and in the assay on Mus musculus [2] were 13% and 12%, respectively. This compound also showed a serum triglyceride % inhibition at 20 mg/kg in the assay on Mus musculus [3] of 25%.

In the case of `CC(=O)NC(C)=O` [DIACETAMIDE], the inhibition in vivo at 20 mg/kg was found to be 18% with Mus musculus [1] and 4% in the assay with Mus musculus [2]. The serum triglyceride % inhibition at 20 mg/kg with Mus musculus [3] worked out at 2%.

As to `O=C1NC(=O)c2ccccc21` [PHTHALIMIDE], the results for the inhibition in vivo at 20 mg/kg with Mus musculus [1] and with Mus musculus [2] were 43% and 37%, respectively. For the same compound, in the assay with Mus musculus [3], the serum triglyceride % inhibition at 20 mg/kg worked out at 56%.

For the compound `O=C1CCC(=O)N1` [SUCCINIMIDE], the inhibition in vivo at 20 mg/kg with Mus musculus [1] is 27%; with Mus musculus [2], 2%. Moreover, in the assay with Mus musculus [3], the serum triglyceride % inhibition at 20 mg/kg was found to be 32%.

The inhibition in vivo is the relative decrease from the control value, in per cent.
